Screening data as filed in PubChem BioAssay.
MEKK3 PB1 HTS – raises or lowers MEK5 binding to the human MEKK3 PB1 domain; Q99759; bead-based flow cytometry, Alexa488-MEK5 binding to MEKK3; actives lie on both sides; 0 = blocked by unlabeled MEK5, 100 = vehicle; binding response (% of control), % at 10 µM; 1.4% of 290,000 active;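 active = binding response more than 3 SD above or below the average of its plate-row segment, actives on both sides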;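 also: Alexa488 bead fluorescence after subtracting the streptavidin-only scavenger bead signal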
Target sequence (Q99759 whole entry, looked up, the tested form may be a part): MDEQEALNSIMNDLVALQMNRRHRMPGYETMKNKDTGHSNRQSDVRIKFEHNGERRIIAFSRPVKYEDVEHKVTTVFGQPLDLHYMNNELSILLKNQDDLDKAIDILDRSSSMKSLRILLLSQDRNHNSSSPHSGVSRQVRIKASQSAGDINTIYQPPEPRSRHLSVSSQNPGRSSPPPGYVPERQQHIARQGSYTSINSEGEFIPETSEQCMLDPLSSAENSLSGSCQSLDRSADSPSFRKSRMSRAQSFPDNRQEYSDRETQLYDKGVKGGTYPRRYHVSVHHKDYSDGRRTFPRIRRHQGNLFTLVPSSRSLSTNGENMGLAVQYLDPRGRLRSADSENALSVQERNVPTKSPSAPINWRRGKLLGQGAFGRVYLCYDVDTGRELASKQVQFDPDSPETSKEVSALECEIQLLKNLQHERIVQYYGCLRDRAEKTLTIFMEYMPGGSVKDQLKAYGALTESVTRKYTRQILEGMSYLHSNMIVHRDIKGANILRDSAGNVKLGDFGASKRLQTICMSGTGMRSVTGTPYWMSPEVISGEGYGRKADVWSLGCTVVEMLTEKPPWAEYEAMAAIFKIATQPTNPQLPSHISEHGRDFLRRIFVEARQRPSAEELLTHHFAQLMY
ABCG2 block – human ABCG2 inhibition, ABCB1 as counter-screen; IgMXP3 cells, JC-1 efflux, flow cytometry; inhibition, % at 6.6 µM; 0.1% of 190,000 active;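 active = inhibition above 80%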;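 also: 0% = DMSO and 100% = nicardipine control wells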
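Times: 10 min at 25 °C | Test system: Two drug-resistant human cell lines, ABCG2 and ABCB1 | Quantity: 3 million cells/mL final, two lines in 1:1 ratio | Signal: Flow cytometry, 530 nm JC-1 signal | Dosing: Compound at 6.6 µM | Controls: Nicardipine and DMSO wells | Reagent: JC-1 as fluorescent efflux pump substrate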
MEKK2 mut-MEK5 – signal of MEK5 binding to mutant human MEKK2 PB1 domain; percent response, % at 10 µM; bead flow cytometry, Alexa488-MEK5 binding to MEKK2 mutant; 0.35% of 290,000 active; in the data active = percent response above about 24%, passing the limit was not always enough
ABCB1 block – blocks JC-1 efflux by human ABCB1 transporter; P08183; CCRF-Adr cells, flow cytometry; inhibition, % at 6.6 µM; 0.067% of 190,000 active; in the data active = inhibition above about 40%;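 also: 0% = vehicle and 100% = reference inhibitor; higher value means more JC-1 retained so stronger ABCB1 efflux block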
Efflux pump mplx – inhibitors of Candida antifungal efflux pumps expressed in yeast. S. cerevisiae Candida pump triplex, Nile Red efflux. AID 485275. 0.44% of 330,000 active. inhibition, % at 10 µM;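 active = plate passing quality check with inhibition over a set limit, or well fluorescence over plate mean plus 4 SD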;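 also: Nile Red retained in pooled yeast measured as flow cytometry median fluorescence; 0% = buffer negative control and 100% = Enniatin B positive control; higher means more Nile Red kept so more efflux inhibition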
MEKK2 WT-MEK5 – raises or lowers MEK5 binding to wildtype human MEKK2 PB1 domain. 1.1% of 290,000 active. AID 1531. Q9Y2U5. bead flow cytometry, Alexa488-MEK5 binding to MEKK2 WT; actives lie on both sides. binding response (% of control), % at 10 µM; in the data active = binding response below about 67% or above about 130%
ABCB1 confirm – confirmation of human ABCB1 transporter inhibitors, ABCG2 counter-screen; shares compounds with ABCG2 block; CCRF-Adr cells, JC-1 efflux, flow cytometry; inhibition, % at 6.6 µM; 7% of 270 active; AID 1451;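 active = inhibition of pump activity above 50%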;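 also: 0% = DMSO and 100% = nicardipine full pump inhibition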
ABCG2 confirm – confirmation of human ABCG2 transporter inhibitors, ABCB1 counter-screen | shares compounds with ABCG2 block | IgMXP3 cells, JC-1 efflux, flow cytometry | inhibition, % at 6.6 µM | 6% of 270 active | AID 1453;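 active = inhibition above 50%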;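 also: 0% = DMSO wells and 100% = nicardipine pump inhibitor wells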
IgMXP3 fluor – IgMXP3 autofluorescence flag for ABCG2 confirmation; IgMXP3 cells, compound autofluorescence 488/530 nm, flow; active compounds read high; fluorescence at 6.6 µM; 30% of 270 active; shares compounds with ABCG2 block;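 active = fluorescence in ABCG2-expressing cells above the plate's control-well mean plus 3 SD, cut at about 15 in these data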;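 also: median cell fluorescence with compound minus that of DMSO-treated control cells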
CCRF autofluor – CCRF-Adr autofluorescence flag for ABCB1 confirmation | shares compounds with ABCG2 block | CCRF-Adr cells, compound autofluorescence 488/530 nm, flow cytometry; active compounds read high | fluorescence at 6.6 µM | 30% of 270 active | AID 1483;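 active = fluorescence beyond the plate control mean plus 3 SD, with a fluorescence-to-maximum score over 2, cut at about 25 in these data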
Numbers without * were called inactive; nt = no result given; [ ] = remark or other dose. This is a sample that favours compounds with a hit; in the whole collection about 2.5% have one here.

SMILES	MEKK3 PB1 HTS	ABCG2 block	MEKK2 mut-MEK5	ABCB1 block	Efflux pump mplx	MEKK2 WT-MEK5	ABCB1 confirm	ABCG2 confirm	IgMXP3 fluor	CCRF autofluor
Nn1c(Cc2cccc3ccccc23)nnc1SCc1ccc(Cl)c(Cl)c1	105	82*	0	66*	0	98	1	17	0.36	-1.9
CC1=Nc2ccccc2/C1=C\c1nc(-c2ccc(C(F)(F)F)cc2)oc1O	101	49	7	44*	0	83	-23	13	69*	201*
COc1ccc([C@H]2C(C(=O)O)=C[C@@H](C(C)(C)C)N2S(=O)(=O)c2ccccc2)cc1	nt	nt	nt	nt	0	nt	nt	nt	nt	nt
COC(=O)c1ccc(C(C(=O)NC2CCCCC2)N(Cc2ccccc2)C(=O)Cc2cccs2)cc1 (stereo not drawn)	96	45	-2	48*	-1	96	26	27	-2.4	-4.5
CSc1cccc(NC(=O)/C=C/c2ccccc2)c1	100	1	-3	0	0	107	nt	nt	nt	nt
Cc1ccnc(N/C=C(\C#N)c2nc(-c3cccc(Br)c3)cs2)c1	77	43	-11	47*	0	56	16	9	42*	161*
Cc1ccc(C)n1-c1ccc(C#N)cn1	95	1	-10	0	0	88	nt	nt	nt	nt
O=c1cc(-c2ccccc2)[nH][nH]1	103	-2	3	82*	0	107	1	-2	-1.1	0.06
Cc1ccc(C(C(=O)NC2CCCC2)N(Cc2ccccc2)C(=O)c2csnn2)o1 (stereo not drawn)	100	nt	0	nt	0	103	nt	nt	nt	nt
O=C(NNc1ccc(C2CCCCC2)cc1)C(O)(c1ccccc1)c1cccs1 (stereo not drawn)	105	3	0	0	0	94	nt	nt	nt	nt
CC(=O)Nc1ccc(NC(=O)CSc2ccc([N+](=O)[O-])cn2)cc1	101	nt	2	nt	0	104	nt	nt	nt	nt
NC(=S)N=Nc1c(O)[nH]c2ccc(F)cc12	108	80	20	0	0	99	0	21	-1.9	-3.8
COc1ccc(S(=O)(=O)N[C@H](C(=O)O)C(C)C)cc1	88	-1	-6	54*	0	96	nt	nt	nt	nt
COc1cc(OC)cc(C(=O)N[C@H](C(=O)Nc2nc(-c3cc(OC)ccc3OC)cs2)C(C)C)c1	102	47	-1	5	1	99	6	35	-1.8	-3.8
CCN(CC)S(=O)(=O)c1ccc(C(=O)N(c2ccc(C)cc2)C2C=CS(=O)(=O)C2)cc1 (stereo not drawn)	100	19	-1	37	0	106	2	1	3.6	-0.99
CCN(C[C@H]1N[C@@](CC)(C(=O)OC)[C@H]2C(=O)N(Cc3ccccc3)C(=O)[C@@H]12)C(=O)c1ccccc1	nt	nt	nt	nt	0	nt	nt	nt	nt	nt
O=C(N/N=C1\CCCc2c1[nH]c1ccc([N+](=O)[O-])cc21)c1ccncc1	100	114*	3	0	0	89	4	39	-1.1	-0.09
C#CCOCCOCCOCCNc1nc(N2CCN(C(=O)C(Cc3cc4ccccc4[nH]3)n3cc(C(N)Cc4ccc(O)cc4)nn3)CC2)nc(N2CCN(C(=O)C(Cc3cc4ccccc4[nH]3)n3cc(C(N)Cc4ccc(O)cc4)nn3)CC2)n1 (stereo not drawn)	98	-2	179*	-1	nt	298*	nt	nt	nt	nt
CCOC(=O)CSc1nc2cc(C)cc(C)c2cc1C#N	104	99*	0	2	0	101	1	16	61*	0.71
Cc1nn(CC(=O)NCCCN2CCC(Cc3ccccc3)CC2)c(=O)c2cc(-c3ccccc3)nn12	108	nt	48*	nt	0	161*	nt	nt	nt	nt
Cc1noc(C)c1NC(=O)N(C)C[C@H]1Oc2ccc(NC(=O)Cn3cnnn3)cc2C(=O)N([C@H](C)CO)C[C@@H]1C	nt	nt	nt	nt	0	nt	nt	nt	nt	nt
Cc1cc(C)nc(-n2nc(C)c3c(C(F)(F)F)cc(=O)[nH]c32)n1	108	72	9	3	0	113	0	32	3.6	7.2
CCCCc1ccc(/C=C2\C(=O)c3ccccc3C(O)=C2C(=O)OCC)cc1	99	8	-1	12	1.1*	92	nt	nt	nt	nt
CCn1c(-c2cc(-c3cc(OC)ccc3OC)nc3ccccc23)n[nH]c1=S	92	2	-12	1	0	88	nt	nt	nt	nt
O=[N+]([O-])c1ccccc1-c1nc(-c2ccc(Br)o2)no1	100	90*	-3	2	0	100	2	28	-0.34	0.61
SMILES	MEKK3 PB1 HTS	ABCG2 block	MEKK2 mut-MEK5	ABCB1 block	Efflux pump mplx	MEKK2 WT-MEK5	ABCB1 confirm	ABCG2 confirm	IgMXP3 fluor	CCRF autofluor
CC(=O)Nc1ccc(C(=O)OCC(=O)c2cccc([N+](=O)[O-])c2)cc1	99	82*	7	0	-1	108	0	46	-1.6	-4.8
CCOc1cc(N2CCOCC2)c(OCC)cc1NC(=O)COC(=O)c1cc(C)cc(C)c1	105	106*	5	4	0	110	9	45	-2	-4.3
OC1(c2cccc(C(F)(F)F)c2)CCN(c2ccc(-c3ccccc3)nn2)CC1	97	93*	-5	2	0	93	14	37	8.4	51*
Cc1c(C)n(C)c2ccc(C(=O)NCCCN3CCOCC3)cc12	99	nt	6	nt	0	103	nt	nt	nt	nt
C[C@H](NC(=O)C1CCN(C(=O)[C@H](Cc2ccccc2)NC(=O)OC(C)(C)C)CC1)C(=O)O	107	nt	9	nt	0	110	nt	nt	nt	nt
Cn1c(=O)c2ncn(CC(=O)Nc3nc(-c4ccc(Cl)cc4)cs3)c2n(C)c1=O	108	2	1	0	0	107	nt	nt	nt	nt
CC(=O)Nc1ccc(Nc2ccc(S(=O)(=O)C(F)(F)F)cc2[N+](=O)[O-])cc1	99	92*	-4	1	0	98	1	55*	-2.2	-4.4
OC[C@@H](O)[C@@H](O[C@H]1O[C@H](CO)[C@@H](O)[C@H](O)[C@H]1O)[C@H](O)[C@@H](O)CO	81	4	5	nt	0	-4.0*	nt	nt	nt	nt
CCN(CC)c1nc(-c2cccc(OC)c2O)nc2ccccc12	97	83*	-2	8	0	98	25	24	17*	108*
Cn1cc(CN2CCCC(C(=O)Nc3cccc(-c4cc5ccccc5[nH]4)c3)C2)cn1 (stereo not drawn)	110	nt	30*	nt	0	175*	nt	nt	nt	nt
CSC(=NC#N)N1CCN(c2ccc([N+](=O)[O-])cc2)CC1	96	0	-7	0	0	96	nt	nt	nt	nt
O=C(CSc1nc2ccccc2n1Cc1ccc(Cl)cc1)N/N=C/c1ccccc1C(=O)O	100	-1	0	0	0	96	nt	nt	nt	nt
COc1ccc(Cl)cc1NC(=O)COC(=O)CCCN1C(=O)c2ccccc2C1=O	108	3	20	2	0	113	1	20	-1.4	0.16
